Results gathered from unrelated publications.
Target: Serine/threonine-protein kinase pim-3 (PIM3, Homo sapiens, UniProt Q86V86)

| Compound | assay | conditions | quantity | result |
| --- | --- | --- | --- | --- |
| COc1cc(Nc2c(C#N)cnc3cc(OCCCN4CCN(C)CC4)c(OC)cc23)c(Cl)cc1Cl | cell-free assay | 0.5 µM | remaining signal | 97.7% |
| CC/C(=N\NC(=O)NCc1cccc(O)c1)c1ccc(O)c(C)c1O | enzyme activity, inhibitor | 0.1 µM | inhibition | 4.6% |
| Cc1ccc(Nc2nccc(N(C)c3ccc4c(C)n(C)nc4c3)n2)cc1S(N)(=O)=O | enzyme activity, inhibitor | 0.5 µM | remaining activity | 81.6% |
| COc1cc(Nc2cnc(C#N)c(O[C@H](C)CN(C)C)n2)ncc1-c1cnn(C)c1 | enzyme activity, inhibitor, radiometric | 1 µM | remaining activity | 58% |
| CS(=O)(=O)Nc1cccc(-c2csc(NC(=O)CSc3nc4nccnc4c(=O)n3CCc3ccccc3)n2)c1 | enzyme activity, inhibitor | 10 µM | inhibition | 1% |
| FC(F)(F)c1ccc2c(c1)nc(-c1cccnc1)n2C1CC1 | cell-free assay, competition with immobilised ligand | 1 µM | remaining binding | 100% |
| CC(C)(C)C(=O)c1sc(NC2CCCCC2)nc1N | enzyme activity, inhibitor | 10 µM | remaining activity | 82% |
| Cc1ccc(C(=O)Nc2ccc(CN3CCN(C)CC3)c(C(F)(F)F)c2)cc1C#Cc1cnc2cccnn12 | enzyme activity, inhibitor | 23.5 nM | remaining activity | 100% |
| Cc1sc(C(=O)NC2COC2)cc1-n1cc(NC(=O)Nc2c(F)cccc2Cl)cn1 | enzyme activity, inhibitor | 10 µM | remaining activity | 129% |
| O=c1nc(-c2ccccn2)sc2ccccc12 | binding, competition with immobilised ligand | 1 µM | remaining binding | 100% |
| CC(C)(C)c1nc(-c2cccc(NS(=O)(=O)c3c(F)cccc3F)c2F)c(-c2ccnc(N)n2)s1 | enzyme activity, inhibitor, radiometric | 1 µM | remaining activity | 100% |
| O=C1Nc2ccc(Cl)cc2C1=Cc1cc(Cl)c(O)c(Cl)c1 | cell-free assay | 0.5 µM | remaining signal | 14.5% |
| Cn1c(=O)n(-c2ccc(C(C)(C)C#N)cc2)c2c3cc(-c4cnc5ccccc5c4)ccc3ncc21 | enzyme activity, inhibitor | 10 µM | remaining activity | 87% |
| CN(C)C(=O)Cn1cc(-c2nc([C@@](C)(c3ccc(-c4cnc(N)nc4)cc3)C3CC3)no2)cn1 | cell-free assay, competition with immobilised ligand | 1 µM | remaining binding | 96% |
| O=C(Nc1cnn(-c2csc(C(=O)NC3COC3)c2)c1)Nc1c(F)cccc1Cl | enzyme activity, inhibitor | 5 µM | remaining activity | 73.9% |
| FC(F)c1nc2ccccc2n1-c1nc(N2CCOCC2)nc(N2CCOCC2)n1 | enzyme activity, inhibitor | 10 µM | remaining activity | 76% |
| Cc1noc([C@H]2C[C@@H](c3ccc(C(F)(F)F)cc3)CN(C(=O)N3CCS(=O)(=O)C3)C2)n1 | cell-free assay, competition with immobilised ligand | 1 µM | remaining binding | 91% |
| CCN(CC)CCNC(=O)c1c(C)[nH]c(/C=C2\C(=O)Nc3ccc(F)cc32)c1C | enzyme activity, inhibitor | 0.3 µM | inhibition | -17% |
| O=C(N1CCS(=O)(=O)CC1)N1C[C@H](c2ccc(OC(F)(F)F)cc2)C[C@H](c2nc(C3CC3)no2)C1 | cell-free assay, competition with immobilised ligand | 1 µM | remaining binding | 100% |
| Nc1nc(NC2CCCCC2)sc1C(=O)c1ccccc1 | enzyme activity, inhibitor | 10 µM | remaining activity | 69% |
| CC(=O)N1CCC(c2ccc(C(=O)NC3=NCCN3)cc2C(F)(F)F)CC1 | cell-free assay, competition with immobilised ligand | 1 µM | remaining binding | 100% |
| CC(C)(O)[C@H]1CC[C@H](Nc2ccc3ncc(-c4cccc(C(F)(F)F)c4)n3n2)CC1 | enzyme activity, inhibitor | 1 µM | remaining activity | 3.14% |
| O=C(O)[C@@H]1[C@@H](Cn2nnc3ccccc3c2=O)CC[C@H]1C(=O)c1ccc(OCCC2CCOCC2)cc1 | cell-free assay, competition with immobilised ligand | 1 µM | remaining binding | 84% |
| Cc1ccc(NC(=O)c2ccc(C)c(C(F)(F)F)c2)cc1C#Cc1nn(C2CCC(O)CC2)c2ncnc(N)c12 (stereo not drawn) | cell-free assay | 10 µM | remaining signal | 99% |
| COc1cc(/C=C/C(=O)CC(=O)/C=C/c2ccc(O)c(OC)c2)ccc1O | enzyme activity, inhibitor | 1 µM | activity vs control | 12% |
| CNC(=O)c1cc(Oc2ccc(NC(=O)Nc3ccc(Cl)c(C(F)(F)F)c3)cc2)ccn1 | enzyme activity, inhibitor | 10 µM | inhibition | -16% |
| CS(=O)(=O)N1CCCC(NC(=O)[C@H](CCC2CCCCC2)NC(=O)c2ccc(CNC(=O)c3cnc4ccccn34)cc2)C1 (stereo partly drawn) | cell-free assay, competition with immobilised ligand | 0.1 µM | remaining binding | 99% |
